Source: ChEMBL document CHEMBL1127543, “Dual angiotensin converting enzyme/thromboxane synthase inhibitors” (J Med Chem, 1994)
One block for each compound: values may come before it. Activity calls are given as the source filed them. The rule behind the calls is not given here.

Legend:
[1] = target: T1, Angiotensin-converting enzyme (Oryctolagus cuniculus, UniProt P12822); experiment: Tested for 50% inhibition of Angiotensin converting enzyme(ACE) obtained from rabbit lung (in vitro)
T1 sequence (P12822 whole entry): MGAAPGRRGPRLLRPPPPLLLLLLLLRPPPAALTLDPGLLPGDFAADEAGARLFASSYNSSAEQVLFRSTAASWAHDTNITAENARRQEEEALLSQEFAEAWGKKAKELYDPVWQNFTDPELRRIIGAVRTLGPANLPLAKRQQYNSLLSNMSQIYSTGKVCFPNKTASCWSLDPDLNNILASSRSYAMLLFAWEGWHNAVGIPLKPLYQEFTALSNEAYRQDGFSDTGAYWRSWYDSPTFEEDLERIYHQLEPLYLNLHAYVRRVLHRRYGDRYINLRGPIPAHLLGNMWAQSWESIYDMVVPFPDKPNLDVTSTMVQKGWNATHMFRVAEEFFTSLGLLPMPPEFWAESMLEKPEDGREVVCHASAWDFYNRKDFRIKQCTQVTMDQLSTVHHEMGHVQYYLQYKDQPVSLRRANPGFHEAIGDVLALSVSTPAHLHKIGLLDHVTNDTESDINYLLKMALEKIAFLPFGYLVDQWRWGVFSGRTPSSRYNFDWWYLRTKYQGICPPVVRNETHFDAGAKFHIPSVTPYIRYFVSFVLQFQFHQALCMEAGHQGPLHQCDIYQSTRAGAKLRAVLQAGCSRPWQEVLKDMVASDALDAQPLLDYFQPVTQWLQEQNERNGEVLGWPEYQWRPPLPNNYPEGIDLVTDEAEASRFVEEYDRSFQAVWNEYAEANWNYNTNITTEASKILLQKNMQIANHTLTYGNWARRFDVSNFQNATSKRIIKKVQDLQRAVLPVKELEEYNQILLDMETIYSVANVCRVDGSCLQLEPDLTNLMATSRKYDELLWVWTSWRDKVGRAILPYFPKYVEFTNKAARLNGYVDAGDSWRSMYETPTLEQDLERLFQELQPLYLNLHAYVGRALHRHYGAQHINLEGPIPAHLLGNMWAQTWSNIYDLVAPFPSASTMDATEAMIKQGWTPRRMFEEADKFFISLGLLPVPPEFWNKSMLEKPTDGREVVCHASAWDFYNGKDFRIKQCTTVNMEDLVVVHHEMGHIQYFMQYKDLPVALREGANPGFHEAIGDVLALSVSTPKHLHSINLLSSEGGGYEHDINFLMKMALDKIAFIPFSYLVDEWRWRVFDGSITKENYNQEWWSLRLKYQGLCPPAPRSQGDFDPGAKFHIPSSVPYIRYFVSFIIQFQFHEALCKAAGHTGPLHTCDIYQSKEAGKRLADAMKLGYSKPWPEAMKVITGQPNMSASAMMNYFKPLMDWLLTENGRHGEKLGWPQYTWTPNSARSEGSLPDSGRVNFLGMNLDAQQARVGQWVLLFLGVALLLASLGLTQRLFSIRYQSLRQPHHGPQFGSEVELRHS
How it was run: (§1)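 ACE was partially purified from rabbit lung and incubated with the synthetic substrate Hip-His-Leu. The hippuric acid product was measured spectrophotometrically. IC50 was read graphically from a range of inhibitor concentrations within the assay's linear range. Each determination was done in duplicate and repeated once.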

[2] = target: T1, Angiotensin-converting enzyme; experiment: Tested for 50% inhibition of Angiotensin converting enzyme(ACE) obtained from rabbit lung (in vitro); Not active; how it was run: as §1
Thromboxane-A synthase [3] = target: T2, Thromboxane-A synthase (Homo sapiens, UniProt P24557); experiment: Tested for 50% inhibition of thromboxane synthase (TxS) in human platelets (in vitro)
T2 sequence (P24557 whole entry): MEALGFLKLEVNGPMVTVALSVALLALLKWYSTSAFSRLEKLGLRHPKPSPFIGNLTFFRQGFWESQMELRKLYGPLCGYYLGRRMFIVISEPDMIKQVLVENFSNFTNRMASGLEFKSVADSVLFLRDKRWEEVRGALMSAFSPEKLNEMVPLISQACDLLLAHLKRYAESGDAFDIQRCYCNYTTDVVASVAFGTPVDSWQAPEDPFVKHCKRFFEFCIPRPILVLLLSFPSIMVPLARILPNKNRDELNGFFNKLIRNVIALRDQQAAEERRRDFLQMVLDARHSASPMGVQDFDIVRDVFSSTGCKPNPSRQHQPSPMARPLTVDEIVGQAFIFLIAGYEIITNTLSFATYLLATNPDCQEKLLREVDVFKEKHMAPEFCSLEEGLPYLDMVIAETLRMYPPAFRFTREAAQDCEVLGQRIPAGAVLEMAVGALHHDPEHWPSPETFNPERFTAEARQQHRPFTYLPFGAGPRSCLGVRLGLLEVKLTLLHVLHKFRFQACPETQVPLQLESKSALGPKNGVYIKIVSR
How it was run: (§2)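 IC50 was obtained graphically from a range of compound concentrations within the linear range of the assay. Determinations were made in duplicate and repeated once.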

Rattus norvegicus [4] = experiment: Tested for percent inhibition of maximum angiotensin I (AI) pressor response in rats on oral administration of 300 mg/kg after 4 hr; assay type: functional
How it was run: (§3)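 Conscious catheterized SHR were prepared as for blood pressure recording. At set times after dosing, angiotensin I was injected intraarterially in 0.5 mL. The rise in arterial pressure was recorded and expressed as percent inhibition of the angiotensin I pressor response.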

Rattus norvegicus [5] = experiment: Antihypertensive activity was measured in spontaneously hypertensive rat (SHR) by measuring the blood pressure on interarterial administration at dose of 1 mg/kg after 4 h; assay type: functional, Artery
How it was run: (§4)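 Conscious, fully ambulatory SHR (250–280 g) were fitted with an arterial catheter led through an infusion swivel inside a protective spring. After 24 h recovery from surgery, rats were housed singly. Mean arterial pressure was recorded continuously after dosing over a 6-h period, with later readings up to 24 h. Rats had chow and tap water freely under a 12-h light cycle.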

Rattus norvegicus [6] = experiment: Antihypertensive activity was measured in spontaneously hypertensive rat (SHR) by measuring the maximum blood pressure when administered orally at dose of 10 mg/kg after 4 h; assay type: functional; details: route oral; how it was run: as §4
Rattus norvegicus [7] = experiment: Antihypertensive activity was measured in spontaneously hypertensive rat (SHR) by measuring the blood pressure after 24 hours on interarterial administration at dose of 1 mg/kg; Not significant; assay type: functional, organism-based; design: dose 1 mg/kg; details: Artery; how it was run: as §4
Rattus norvegicus [8] = species on record: Rattus norvegicus; details: 10 mg/kg
Rattus norvegicus [9] = experiment: Tested for percent inhibition of maximum angiotensin I (AI) pressor response in rats on oral administration of 300 mg/kg after 2 hr; assay type: functional; how it was run: as §3
Rattus norvegicus [10] = experiment: Tested for percent inhibition of maximum angiotensin I (AI) pressor response in rats on oral administration of 300 mg/kg after 0.5 hr; assay type: functional; how it was run: as §3
Rattus norvegicus [11] = experiment: Antihypertensive activity was measured in spontaneously hypertensive rat (SHR) by measuring the maximum blood pressure when administered orally at dose of 10 mg/kg after 5 h; assay type: functional; details: route oral; how it was run: as §4
Rattus norvegicus [12] = experiment: Tested for percent inhibition of maximum angiotensin I (AI) pressor response in rats on oral administration of 300 mg/kg after 5 hr; assay type: functional; how it was run: as §3
Rattus norvegicus [13] = experiment: Antihypertensive activity was measured in spontaneously hypertensive rat (SHR) by measuring the blood pressure on interarterial administration at dose of 1 mg/kg after 5 h; assay type: functional, Artery; how it was run: as §4
Rattus norvegicus [14] = experiment: Antihypertensive activity was measured in spontaneously hypertensive rat (SHR) by measuring the blood pressure after 24 hours when administered orally at dose of 10 mg/kg; assay type: functional; details: route oral; how it was run: as §4
Thromboxane-A synthase [15] = target: T2, Thromboxane-A synthase; experiment: Tested for 50% inhibition of thromboxane synthase (TxS) in human platelets (in vitro); Not active; how it was run: as §2
Rattus norvegicus [16] = experiment: Antihypertensive activity was measured in spontaneously hypertensive rat (SHR) by measuring the maximum blood pressure when administered orally at dose of 10 mg/kg after 6 h; assay type: functional; details: route oral; how it was run: as §4

Compound: Cc1c(-c2cccnc2)n(CCCCP(=O)(O)O)c2ccccc12
IC50 [2]: Not Active
IC50 (Thromboxane-A synthase [3]): 100 nM

Compound: CCOP(=O)(O)CCCCn1c(-c2cccnc2)c(C)c2ccccc21.Cl
IC50 [2]: Not Active
IC50 (Thromboxane-A synthase [3]): 9 nM

Compound: O=C(O)CN1C(=O)[C@@H](N[C@@H](CCc2ccccc2)C(=O)O)C[C@@H](O)c2ccccc21
IC50 [1]: 8 nM
IC50 (Thromboxane-A synthase [15]): Not Active

Compound: O=C(O)C(CCCCc1cccc2cncn12)CCC(=O)N1c2ccccc2C[C@H]1C(=O)O (stereo partly specified)
IC50 [1]: 20 nM

Further lines, with some results ahead:

IC50 [1]: 6 nM
Compound: CC(=O)O[C@@H]1C[C@H](N[C@@H](CCc2ccccc2)C(=O)O)C(=O)N(CC(=O)O)c2ccccc21

IC50 [1]: 12 nM
IC50 (Thromboxane-A synthase [3]): 20 nM
Compound: Cn1c(-c2cccnc2)c(CCCCCC(=O)N2CCC(NCCCC[C@H](N[C@@H]3CCc4ccccc4N(CC(=O)[O-])C3=O)C(=O)[O-])CC2)c2cc(Cl)ccc21.[Na+].[Na+]
inhibition in vivo at 300 mg/kg (Rattus norvegicus [4]): 51%
Max delta BP (Rattus norvegicus [5]): -24 mmHg
Max delta BP (Rattus norvegicus [6]): -35 mmHg
Delta blood pressure (Rattus norvegicus [7]): inactive
Delta blood pressure (Rattus norvegicus [8]): inactive
inhibition in vivo at 300 mg/kg (Rattus norvegicus [9]): 76%

IC50 [2]: Not Active
Compound: Cc1c(-c2cccnc2)n(CCCCC(=O)O)c2ccccc12

IC50 [1]: 10 nM
Compound: Cn1c(-c2cccnc2)c(CCCCCC(=O)N(CCO)CCCC[C@H](N[C@H]2CCc3ccccc3N(CC(=O)O)C2=O)C(=O)O)c2cc(Cl)ccc21
inhibition in vivo at 300 mg/kg (Rattus norvegicus [10]): 76%
Max delta BP (Rattus norvegicus [11]): -42 mmHg
inhibition in vivo at 300 mg/kg (Rattus norvegicus [12]): 30%
Max delta BP (Rattus norvegicus [13]): -23 mmHg
Delta blood pressure (Rattus norvegicus [7]): inactive
Delta blood pressure (Rattus norvegicus [14]): -30 mmHg

IC50 [1]: 4 nM
IC50 (Thromboxane-A synthase [3]): 10 nM
Compound: Cn1c(-c2cccnc2)c(CCCCCC(=O)NCCNCCCC[C@H](N[C@H]2CCc3ccccc3N(CC(=O)[O-])C2=O)C(=O)[O-])c2cc(Cl)ccc21.[K+].[K+]
Max delta BP (Rattus norvegicus [16]): -38 mmHg
inhibition in vivo at 300 mg/kg (Rattus norvegicus [12]): 39%
Delta blood pressure (Rattus norvegicus [14]): -23 mmHg

IC50 [1]: 2 nM
IC50 (Thromboxane-A synthase [15]): Not Active
Compound: CCOC(=O)[C@H](CCc1ccccc1)N[C@H]1CCc2ccccc2N(CC(=O)O)C1=O [BENAZEPRIL]
